Like-named read-outs stand apart in the source and are kept apart here.
Assays:
human α4β2-nAChRs [1] = molecular target: T1, human α4β2-nAChRs (Homo sapiens, UniProt P17787+P43681); settings: cited from earlier work
mice [2] = assay: SmartCube automated behavioral signature; type: in vivo, mouse; settings: i.p., 15 min before testing
Ct-AChBP = Ct-AChBP (Capitella teleta, UniProt I6L8L2); assay: biochemical; type: binding
[3] = 1 h incubation, starting concentration 1 μM; ref [16]; cited from earlier work
human α4β2-nAChRs [4] = molecular target: T1, human α4β2-nAChRs; assay: 86Rb+ ion flux assay, SH-EP1 cells; type: cell-based; settings: mixture of HS and LS α4β2-nAChRs
Procedure, shortened: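 Human α4β2-nAChRs stably expressed in SH-EP1 cells, as a mixture of high- and low-sensitivity forms. Agonist responses are expressed relative to a maximally efficacious concentration of the full agonist carbamylcholine. Inactivation of function is measured after a 10 min pre-exposure to test compound. Concentration-response curves are fitted by semi-logarithmic nonlinear regression.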

mice [5] = assay: Mouse forced swim test; type: in vivo
[6] = Liver microsome stability, rat; type: in vitro ADME; settings: rat liver microsomes, 1 h, 2 μM
[7] = Liver microsome stability, dog; type: in vitro ADME; settings: dog liver microsomes, 1 h, 2 μM
[8] = Liver microsome stability, human; type: in vitro ADME; settings: human liver microsomes, 1 h, 2 μM
α4β2-nAChR = α4β2-nAChR (Rattus norvegicus, UniProt P09483+P12390); assay: [3H]epibatidine binding competition, heterologously expressed α4β2-nAChR; settings: from Ki values
[9] = Liver microsome stability, mouse; type: in vitro ADME; settings: mouse liver microsomes, 1 h, 2 μM
[10] = intraperitoneally, 3 or 10 mg/kg

## CN1CCC[C@H]1c1cccnc1 [compound 1, nicotine, reference compound]
Human α4β2-nAChRs [1]
  Agonism Hill slope: 1.0±0.1
  Inactivation Hill Slope: −0.8±0.09

## OCC[C@H]1C[C@@H]1c1cncc(OC[C@@H]2CCN2)c1 [compound 5]
Mice [2]
  SmartCube behavioral signature: signature of activity suggesting potential antidepressant-like effect
Human α4β2-nAChRs [1]; HS α4β2-nAChR, extrapolated using sazetidine-A as full agonist, ref [16]
  Agonism Efficacy at HS: 92±6%
Human α4β2-nAChRs [1]; mixture of HS and LS, ref [16]
  Inactivation Efficacy: 62±1%
Human α4β2-nAChRs [1]; ref [16]
  Agonism Hill slope: 1.0±0.4
  Inactivation Hill Slope: −1.4±0.2

## CNC(=O)OCC[C@H]1C[C@@H]1c1cncc(OC[C@@H]2CCN2)c1 [compound 6]
Mice [2]
  SmartCube behavioral signature: signature of activity suggesting potential antidepressant-like effect
Ct-AChBP
  Ki: 22 ± 3 nM
[3]
  tested compound remained unchanged: 98%

## CC[C@H]1C[C@@H]1c1cncc(OC[C@@H]2CCN2)c1.O=C(O)C(F)(F)F [compound 10, 3-[(2(S)-Azetidinyl)methoxy]-5-((1S,2S)-2-ethylcyclopropyl)pyridine Trifluoroacetate]
Mice [2]
  SmartCube behavioral signature: signature of activity suggesting potential antidepressant-like effect
Human α4β2-nAChRs [4]
  Agonism Hill slope: 1.1±0.2
  Inactivation Hill Slope: −1.1±0.3
Mice [5]; [10]
  effect in the forced swim test: no significant effect

## FCC[C@H]1C[C@@H]1c1cncc(OC[C@@H]2CCN2)c1.O=C(O)C(F)(F)F [compound 12, 3-[(2(S)-Azetidinyl)methoxy]-5-[(1S,2R)-2-(2-fluoroethyl)cyclopropyl]pyridine Trifluoroacetate]
Mice [2]
  SmartCube behavioral signature: signature of activity suggesting potential antidepressant-like effect
Human α4β2-nAChRs [4]
  Agonism Hill slope: 1.3±0.5
  Inactivation Hill Slope: −1.2±0.4
[6]
  compound remained unchanged: no less than 98%
[7]
  compound remained unchanged: no less than 98%
[8]
  compound remained unchanged: no less than 98%
Mice [5]; intraperitoneally or orally
  effect in the forced swim test: antidepressant-like effect
  minimal dose with significant reduction in immobility: 3 mg/kg
α4β2-nAChR
  selectivity for α4β2- over α3β4-nAChRs: greater than 16000 fold
[9]
  compound remained unchanged: no less than 98%

## FC(F)C[C@H]1C[C@@H]1c1cncc(OC[C@@H]2CCN2)c1.O=C(O)C(F)(F)F [compound 13, 3-[(2(S)-Azetidinyl)methoxy]-5-[(1S,2R)-2-(2,2-difluoroethyl)cyclopropyl]pyridine Trifluoroacetate]
Mice [2]
  SmartCube behavioral signature: signature of activity suggesting potential antidepressant-like effect
Human α4β2-nAChRs [4]
  Agonism Hill slope: 1.4±0.4
  Inactivation Hill Slope: −1.1±0.3
Mice [5]; [10]
  effect in the forced swim test: no significant effect
α4β2-nAChR
  selectivity for α4β2- over α3β4-nAChRs: greater than 16000 fold

## CN[C@H]1CC[C@@H](c2ccc(Cl)c(Cl)c2)c2ccccc21 [sertraline, reference compound]
Mice [5]; positive control, 20 mg/kg
  effect on immobility in the forced swim test: expected decrease in immobility

— article PMC3464052 (Journal of medicinal chemistry, 2012)
